Results published in paper PMC7422904 (Translational Vision Science & Technology, 2020).

Columns and labels:
[1] = system: chicken chorioallantoic membranes; experiment: Hen's egg test in chorioallantoic membrane
Procedure, shortened: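 Fertilized hen eggs incubated 10 days at 37 ± 1°C and 60 ± 1% relative humidity. Shell opened and inner membranes removed. Test compound (40, 80, 160, 320 µg) applied to the CAM and watched for 300 s. Controls: 0.9% NaCl (negative) and 0.1 M NaOH (positive); N = 10. Onset times of hemorrhage, lysis and coagulation were weighted 5, 7 and 9 in the OII equation.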

[2] = system: ocular hypertensive rat eyes; format: in vivo, Wistar rats; settings: ocular hypertensive rats, single drop, Bimatoprost 8.8 µg/eye, N = 6
Procedure, shortened: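 Male Wistar rats (7–10 weeks) under i.p. ketamine/xylazine (90:10 mg/kg) plus topical 0.5% proxymetacaine. Right eye received 30 µL HA (10 mg/mL) intracamerally near the limbus, weekly for 3 weeks. Dosing (one 20 µL drop) began once IOP was raised. Groups: saline, test compound, bimatoprost, combination, normotensive saline; N = 6. IOP: TonoPen Vet on unsedated rats, mean of four readings.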

| SMILES | irritancy classification in words (HET-CAM) ([1]; PnPP-19 at all concentrations tested, NaOH at 0.1 M, 300 seconds) | OII ± SEM (ocular irritation index) ([1]; positive control 0.1 M, observed 300 seconds, N = 10) | ability to reduce IOP (in words) [2] |
| --- | --- | --- | --- |
| [Na+].[OH-] [0.1 M NaOH, sodium hydroxide] | severely irritating | 20.11± 0.32 | – |
| CCNC(=O)CCC/C=C\C[C@@H]1[C@@H](/C=C/[C@@H](O)CCc2ccccc2)[C@H](O)C[C@@H]1O [Bimatoprost] | – | – | not able to reduce IOP |
